Experimental data from different studies.
Each line is one published result; the experiments were not run side by side.
Target: Platelet-derived growth factor receptor alpha (PDGFRA, Homo sapiens, UniProt P16234)

The remaining binding of CCN1CCN(Cc2ccc(C(=O)Nc3ccc(C)c(Oc4ccc5c(c4)CC(=O)N5)c3)cc2C(F)(F)F)CC1 is reported as 100% (binding; competition with immobilised ligand; 1 µM).
Cn1cc(Cl)c2c(Oc3c(F)cc(Nc4cc(Cl)nc(N)n4)cc3F)ccnc21 has a remaining binding of 98% (cell-free assay; competition with immobilised ligand; 0.1 µM).
With F[C@@H]1CCN(c2nccc(-c3cnn4ncccc34)n2)C1 the remaining binding was 100% (binding; 1 µM).
With COc1ncc2cc3ccccc3nc2c1C#N the remaining binding was 83% (cell-free assay; competition with immobilised ligand; 5 µM).
N#Cc1ccccc1CSc1nnc2c(n1)[nH]c1ccccc12 gave a remaining binding of 94% (binding; competition with immobilised ligand; 10 µM).
For COC(=O)Nc1nc2ccc(C(=O)c3ccccc3)cc2[nH]1, the remaining binding was 7.8% (cell-free assay; competition with immobilised ligand; 10 µM).
With CN(c1nccc(-c2cnn3ncccc23)n1)C1CC1 the remaining binding was 100% (binding; 1 µM).
CNCc1ccccc1-c1csc([C@H](C)Nc2nc(C)nc3cc(OC)c(OC)cc23)c1 gave a remaining binding of 92% (cell-free assay; competition with immobilised ligand; 1 µM).
O=C(NCC1CCOCC1)c1n[nH]cc1NC(=O)c1c(F)cccc1F has a remaining binding of 84% (binding; competition with immobilised ligand; 1 µM).
The remaining binding of C[C@@H]1CN(c2ccc3ncc(-c4ccc5[nH]nc(C6CC6)c5c4)n3n2)C[C@H](C)O1 is reported as 81% (binding; competition with immobilised ligand; 50 nM).
COc1cnc(Nc2cccc(S(N)(=O)=O)c2)nc1N1CCN(c2ccccc2)C(=O)C1 has a remaining binding of 82% (binding; competition with immobilised ligand; 1 µM).
c1cncc(-c2cccc(Nc3nccc(NC4CCCCC4)n3)c2)c1 has a remaining binding of 11% (binding; competition with immobilised ligand; 10 µM).
With CCS(=O)(=O)c1cc2cc(C[C@@](O)(CC(C)(C)c3ccc(F)cc3C(N)=O)C(F)(F)F)[nH]c2cn1 the remaining binding was 99% (cell-free assay; competition with immobilised ligand; 1 µM).
The remaining binding of Cc1cnn2ncc(-c3ccnc(N(C)C)n3)c2c1 is reported as 97% (binding; 1 µM).
With O=C(c1ccc(Nc2nccc(-c3cc4ccccc4s3)n2)cc1)N1CCC(N2CCCC2)CC1 the remaining binding was 52% (binding; competition with immobilised ligand; 1 µM).
COCCOc1nc(-c2ccc(Cl)nc2)nc2c1CN(C(=O)c1ncn3ccccc13)CC2 has a remaining binding of 100% (cell-free assay; competition with immobilised ligand; 0.1 µM).
With O=C(c1ccc(Nc2ncc(Cl)c(-c3ccc(Cl)s3)n2)cc1)N1CCC(N2CCCC2)CC1 the remaining binding was 3.4% (binding; competition with immobilised ligand; 1 µM).
The remaining binding of CCOCCn1cc(C(=O)Nc2ccc(-n3nc(-c4cccnc4)cc3C(F)(F)F)cn2)ccc1=O is reported as 68% (cell-free assay; competition with immobilised ligand; 1 µM).
With C=CC(=O)N1CCC(C(=O)NCC(=O)N2CCN(c3nc(-c4cnc(N)nc4C(F)F)nc(N4CCOCC4)n3)CC2)CC1 the remaining binding was 91% (binding; competition with immobilised ligand; 1 µM).
Nc1ncc2c(n1)-c1c([nH]c3ccc(C#CC4CC4)cc13)CCCC2 gave a remaining binding of 76% (binding; competition with immobilised ligand; 1 µM).
With CN(C)c1ncc(F)c(-c2cnn3ncccc23)n1 the remaining binding was 67% (binding; 1 µM).
For COc1cccc(CNC(=O)c2nc3scc(COCc4ccc(C(=O)O)cc4)c3c(=O)[nH]2)c1, the remaining binding was 56.3% (cell-free assay; competition with immobilised ligand; 1 µM).
N[C@@H]1CCN(c2nccc(-c3cnn4ncccc34)n2)C1 gave a remaining binding of 100% (binding; 1 µM).
The remaining binding of O=C(c1ccc(Nc2ncc(Cl)c(-c3cc4ccccc4s3)n2)cc1)N1CCC(N2CCCC2)CC1 is reported as 35% (binding; competition with immobilised ligand; 1 µM).
CSc1cccnc1N1CCN(Cc2nc3ccccc3[nH]2)CC1 gave a remaining binding of 89% (cell-free assay; competition with immobilised ligand; 1 µM).
With C[C@H]1CCN(c2nccc(-c3cnn4ncccc34)n2)C1 the remaining binding was 83% (binding; 1 µM).
